Screening data (PubChem BioAssay)
pPAFAH FP inh – inhibitors of human plasma PAF acetylhydrolase (pPAFAH); Q13093; recombinant pPAFAH, FP-rhodamine probe fluorescence polarization; inhibition, % at 3.39 µM; 330,000 tested, 1.5% active;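 active = inhibition above the mean inhibition across the screen plus 3 SD, cut at about 25% in these data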;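 note: inhibitors block binding of the rhodamine activity-based probe so polarization drops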
RBBP9 inhibitor – human RBBP9 hydrolase inhibition | O75884 | recombinant RBBP9, FP-Rh probe fluorescence polarization | inhibition, % at 7.94 µM | 220,000 tested, 0.2% active | AID 1515;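 active = inhibition above the campaign mean of all tested compounds plus 3 SD, cut at about 14% in these data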
Target sequence (O75884 whole entry, looked up): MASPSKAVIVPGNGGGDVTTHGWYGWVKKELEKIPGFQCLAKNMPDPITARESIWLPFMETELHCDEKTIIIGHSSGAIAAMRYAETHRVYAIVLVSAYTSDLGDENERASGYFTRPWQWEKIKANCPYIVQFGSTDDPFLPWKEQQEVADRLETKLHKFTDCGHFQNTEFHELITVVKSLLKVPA
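Measured by: FP readout at 525/598 nm; material: recombinant human RBBP9; also added: Serine-hydrolase probe FP-Rh, 375 nM pre-mixing; medium: Tris buffer pH 8.0, NaCl, Pluronic; replication: one well per compound; doses: one concentration, 7.94 µM nominal, 0.794% DMSO; timing: preincubation 30 min plus labeling 45 min at 25 °C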
PAFAH1B2 inh – inhibitors of human PAFAH1B2; P68402; recombinant PAFAH1B2, FP-rhodamine activity probe, fluorescence polarization; inhibition, % at 3.39 µM; 340,000 tested, 1.2% active;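 active = inhibition above the mean of all tested compounds plus 3 SD, cut at about 24% in these data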
Target sequence (P68402 whole entry, looked up): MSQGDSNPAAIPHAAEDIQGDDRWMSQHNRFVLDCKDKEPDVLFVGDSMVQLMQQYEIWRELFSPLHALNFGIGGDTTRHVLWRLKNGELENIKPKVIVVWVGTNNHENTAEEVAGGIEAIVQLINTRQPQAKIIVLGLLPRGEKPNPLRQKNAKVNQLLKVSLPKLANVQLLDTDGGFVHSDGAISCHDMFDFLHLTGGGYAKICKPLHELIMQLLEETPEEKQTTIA
PAFAH2 FP inh – inhibitors of human PAFAH2 | Q99487 | inhibition, % at 3.39 µM | recombinant PAFAH2, FP-rhodamine activity probe, fluorescence polarization | 340,000 tested, 0.99% active;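 active = inhibition above the mean over all tested compounds plus 3 SD, cut at about 30% in these data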;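 note: inhibitors block probe labeling of enzyme so polarization drops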
PAFAH1B3 FP inh – blocks human PAF acetylhydrolase 1B catalytic subunit 3 | Q15102 | recombinant PAFAH1B3, FP-rhodamine probe, fluorescence polarization | inhibition, % at 3.39 µM | 340,000 tested, 0.28% active;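 active = inhibition above the screen-wide average of all tested compounds plus 3 SD, cut at about 25% in these data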
Each line names hits and unclear results; the compound was inactive in the other large screens. Most compounds without a hit are left out; they make up all but 2.7% or so of the library.

COc1ccc(O)c(/C=N/NC(=O)c2ccc(CSc3nc(C)cc(C)n3)cc2)c1	pPAFAH FP inh 27
Cc1ccc(C)c(SCC(=O)OCC(=O)NCc2ccccc2)c1	pPAFAH FP inh 25
Cc1nn(C(=O)c2cccnc2)c(C)c1Sc1ccc(Br)cc1	PAFAH1B2 inh 28
CCOc1ccc(NC(=O)c2cc3n(n2)C(C(F)(F)F)CC(c2ccco2)N3)cc1 (stereo not given)	pPAFAH FP inh 33
COc1ccc(NS(=O)(=O)c2ccc(-c3n[nH]c(=S)n3Cc3ccccc3)cc2)cc1	pPAFAH FP inh 25
O=C(OCC(=O)C12CC3CC(CC(C3)C1)C2)c1ccccn1	PAFAH1B2 inh 25 (no result: RBBP9 inhibitor)
COCc1cc(=O)n2[nH]c(-c3ccco3)cc2n1	none
N#Cc1ccccc1S(=O)(=O)N1CCN(C(=O)C2CCC2)CC1	none (no result: RBBP9 inhibitor)
O=C(O)c1ccc(N2CCc3ccccc32)c([N+](=O)[O-])c1	none (no result: RBBP9 inhibitor)
N#CC1=C(SCC(=O)NC2CC2)NC(=O)C(C#N)C12CCCCC2 (stereo not given)	none
COc1ccc(C(=O)COC(=O)/C=C/c2ccccc2)cc1	none (no result: RBBP9 inhibitor)
CCc1ccc(S(=O)(=O)/N=C2\C=C(Nc3ccc(C(=O)O)cc3)C(=O)c3ccccc32)cc1	pPAFAH FP inh 33, PAFAH1B2 inh 32, PAFAH2 FP inh 50, PAFAH1B3 FP inh 58 (no result: RBBP9 inhibitor)
CNc1ccc(C(=O)N2CCN(S(=O)(=O)c3ccc4c(c3)OCCCO4)CC2)cc1[N+](=O)[O-]	none (no result: RBBP9 inhibitor)
O=C1ON=C(c2ccccc2)/C1=C/c1ccc(OS(=O)(=O)c2ccccc2)cc1	PAFAH1B2 inh 101.0
Cc1ccc(S(=O)(=O)/N=C2\C=C(Nc3cccc(C(=O)O)c3)C(=O)c3ccccc32)c(C)c1	pPAFAH FP inh 27, PAFAH1B2 inh 30, PAFAH2 FP inh 58, PAFAH1B3 FP inh 63 (no result: RBBP9 inhibitor)
COc1ccccc1NC(=O)c1ccc(-c2nn(C)c(=O)c3ccccc23)cc1	none
COc1ccc(NS(=O)(=O)c2ccc(NC(=O)c3ccc(N(C)S(C)(=O)=O)cc3)cc2)c(OC)c1	none
Oc1ccc(-c2c(-c3ccsc3)sc3ccccc23)cc1	pPAFAH FP inh 29 (no result: RBBP9 inhibitor)
Cc1nc2ccc(NC(=O)CSc3ccccc3)cc2s1	none (no result: RBBP9 inhibitor)
Cc1[nH]n(-c2ncc(-c3ccc(Cl)cc3)s2)c(=O)c1C(c1ccc(Cl)cc1)C(C#N)C#N (stereo not given)	pPAFAH FP inh 29
CCN(c1ccc(C)cc1C)S(=O)(=O)c1nnc(NC(=O)C(C)(C)C)s1	none (no result: RBBP9 inhibitor)
COc1ccc(NC(=O)c2c3c(nc4ccccc24)CCC3)cc1S(=O)(=O)N1CCOCC1	pPAFAH FP inh 26
O=C(COc1ccccc1Cl)Nc1ccc(N2CCCC2)cc1	pPAFAH FP inh 58 (no result: RBBP9 inhibitor)
CC(OC(=O)C1CC1C)C(=O)Nc1ccc(Cl)cn1 (stereo not given)	none (no result: pPAFAH FP inh, RBBP9 inhibitor)
CCc1cccc(NS(=O)(=O)c2ccc3c(c2)N(C)CCO3)c1	pPAFAH FP inh 30 (no result: RBBP9 inhibitor)
Cc1nn(-c2ccccc2)c(Cl)c1/C=N/NC(=O)c1ccccc1NS(=O)(=O)c1cccs1	pPAFAH FP inh 33
CCOc1ccccc1C(=O)Nc1cccc2cccnc12	none (no result: RBBP9 inhibitor)
COc1cc2c(cc1OC)-c1cc(Nc3ccccc3)nc(=O)n1CC2	none
CCC1CCC/C1=N\NC(=O)c1cc(C)[nH]n1 (stereo not given)	pPAFAH FP inh 34
COc1ccc(-c2cc3ccccc3oc2=O)cc1NC(=O)c1ccc(Br)o1	none
O=C(O)c1sccc1S(=O)(=O)N1CCOCC1	none (no result: RBBP9 inhibitor)
COc1ccc(NS(=O)(=O)c2ccc(C)c(C(=O)NC3CCN(Cc4ccccc4)CC3)c2)cc1	pPAFAH FP inh 26 (no result: RBBP9 inhibitor)
CC(=O)c1ccc(NS(=O)(=O)c2ccc(CC(C)C)cc2)cc1	PAFAH1B2 inh 28
Clc1ccccc1OCCCCn1ccnc1	none
O=S(=O)(Nc1ccccc1Cl)c1ccc(NS(=O)(=O)c2cccs2)cc1	pPAFAH FP inh 26 (no result: RBBP9 inhibitor)
Cc1nc2c(=O)[nH]c(=S)[nH]c2[nH]c1=O	PAFAH2 FP inh 45, PAFAH1B3 FP inh 27 (no result: pPAFAH FP inh, RBBP9 inhibitor)
O=C(O)CC/C(=N\Nc1ccc(S(=O)(=O)N2CCCC2)cc1[N+](=O)[O-])c1cccs1	PAFAH1B2 inh 28 (no result: pPAFAH FP inh)
CCOc1cc(C=O)ccc1OCCSc1ccc(C)cc1	PAFAH1B2 inh 30
C=C(C)Cn1c(SCC(=O)N/N=C/c2cccc(O)c2)nc2ccccc2c1=O	none
CCOc1ccccc1NC1=NCC(=O)N1Cc1ccc(F)cc1	pPAFAH FP inh 32
